Source: ChEMBL document CHEMBL2434837, “Anticancer evaluation of some newly synthesized N-nicotinonitrile derivative” (Eur J Med Chem, 2013)
Values after ≈ are worked out from the molar mass of the structure shown. Active and inactive are the calls of the source. No cut-off for these calls is given here.

How the values were obtained:
HepG2 [1] = assay: Cytotoxicity against human HepG2 cells after 48 hrs by SRB assay; assay type: functional, cell-based
Summary of the method: (§1)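 Cells from ATCC, kept in DMEM with 10% heat-inactivated fetal calf serum, penicillin and streptomycin at 37 °C, 5% CO2. Seeded at 10^4 cells/well and left 24 h to attach. Compounds in DMSO (1 mg/ml stock) added at several concentrations, triplicate wells per dose, 48 h exposure. Then fixed, stained 30 min with 0.4% SRB in 1% acetic acid, and dye recovered in Tris-EDTA for absorbance. IC50 derived from surviving fraction versus concentration.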

A549 [2] = assay: Cytotoxicity against human A549 cells after 48 hrs by SRB assay; assay type: functional, cell-based; summary of the method: as §1
MCF7 [3] = assay: Inhibition of uPA protein expression in human MCF7 cells at 0.1 time compound IC50 after 48 hrs by ELISA; assay type: functional
Summary of the method: (§2)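 Cells exposed 48 h to compound. Culture medium collected and spun at 2000 xg for 10 min to remove debris. Sandwich ELISA for human uPA: sample 2 h, biotinylated anti-uPA 1 h at 25 °C, streptavidin-peroxidase 30 min, chromogen, then stop solution, absorbance read at 450 nm. uPA level expressed as percent change relative to DMSO-treated control cells.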

HepG2 [4] = assay: Inhibition of uPA protein expression in human HepG2 cells at 0.1 time compound IC50 after 48 hrs by ELISA; assay type: functional; summary of the method: as §2
A549 [5] = assay: Inhibition of uPA protein expression in human A549 cells at 0.1 time compound IC50 after 48 hrs by ELISA; assay type: functional; summary of the method: as §2
MCF7 [6] = assay: Cytotoxicity against human MCF7 cells after 48 hrs by SRB assay; assay type: functional, cell-based; summary of the method: as §1
[7] = Homo sapiens, HepG2, 48 h, read-out: IC50
[8] = Homo sapiens, MCF7, 48 h, read-out: IC50

| SMILES | IC50 (HepG2 [1]; hepg2) | IC50 (A549 [2]; a549) | inhibition (MCF7 [3]) | inhibition (HepG2 [4]) | inhibition (A549 [5]) | IC50 (MCF7 [6]; mcf7) | IC50 (HepG2 [1]; [7]) [µg/mL] | inhibition (INH) (MCF7 [3]) [%] | inhibition (INH) (HepG2 [4]) [%] | IC50 (MCF7 [6]; [8]) [µg/mL] | IC50 (A549 [2]; Homo sapiens, A549, 48 h, read-out: IC50) [µg/mL] | inhibition (INH) (A549 [5]) [%] |
| --- | --- | --- | --- | --- | --- | --- | --- | --- | --- | --- | --- | --- |
| N#CCn1c(-c2ccc(Cl)cc2)cc(-c2ccc(Cl)cc2)c(C#N)c1=O | Not Active | Not Active | inactive | inactive | inactive | Not Active | – | – | – | – | – | – |
| N#Cc1c(-c2ccc(Cl)cc2)cc(-c2ccc(Cl)cc2)n(CC2CO2)c1=O (stereo not drawn) | – | Not Active | – | – | inactive | – | 6.2 (≈ 15.6 µM) | 77 | 63 | 5 (≈ 12.6 µM) | – | – |
| C#CCn1c(-c2ccc(Cl)cc2)cc(-c2ccc(Cl)cc2)c(C#N)c1=O | – | Not Active | – | – | inactive | – | 18.3 (≈ 48.3 µM) | 7 | 5 | 16.7 (≈ 44 µM) | – | – |
| N#Cc1c(-c2ccc(Cl)cc2)cc(-c2ccc(Cl)cc2)[nH]c1=O | Not Active | Not Active | inactive | inactive | inactive | Not Active | – | – | – | – | – | – |
| N#Cc1c(-c2ccc(Cl)cc2)cc(-c2ccc(Cl)cc2)n([C@@H]2O[C@H](COC(=O)c3ccccc3)[C@@H](OC(=O)c3ccccc3)[C@H]2OC(=O)c2ccccc2)c1=O | – | Not Active | – | – | inactive | – | 8 (≈ 10.2 µM) | 66 | 60 | 5.9 (≈ 7.51 µM) | – | – |
| N#Cc1c(-c2ccc(Cl)cc2)cc(-c2ccc(Cl)cc2)n(CC(O)CCl)c1=O (stereo not drawn) | – | Not Active | – | – | inactive | – | 4.8 (≈ 11.1 µM) | 82 | 67 | 4.6 (≈ 10.6 µM) | – | – |
| COc1cccc2c1C(=O)c1c(O)c3c(c(O)c1C2=O)C[C@@](O)(C(=O)CO)C[C@@H]3O[C@H]1C[C@H](N)[C@H](O)[C@H](C)O1 [DOXORUBICIN] | – | – | – | – | – | – | 3.9 (≈ 7.18 µM) | 91 | 88 | – | 4.11 (≈ 7.56 µM) | 82 |
| CC(=O)OC[C@H]1O[C@@H](n2c(-c3ccc(Cl)cc3)cc(-c3ccc(Cl)cc3)c(C#N)c2=O)[C@H](OC(C)=O)[C@@H](OC(C)=O)[C@@H]1OC(C)=O | – | Not Active | – | – | inactive | – | 7.25 (≈ 10.8 µM) | 54 | 48 | 6.3 (≈ 9.38 µM) | – | – |
| N#Cc1c(-c2ccc(Cl)cc2)cc(-c2ccc(Cl)cc2)n([C@@H]2O[C@H](CO)[C@@H](O)[C@H]2O)c1=O | – | Not Active | – | – | inactive | – | 6.9 (≈ 14.6 µM) | 60 | 56 | 5.7 (≈ 12 µM) | – | – |
| CCn1c(-c2ccc(Cl)cc2)cc(-c2ccc(Cl)cc2)c(C#N)c1=O | – | Not Active | – | – | inactive | – | 22.3 (≈ 60.4 µM) | 3 | 2 | 19.7 (≈ 53.4 µM) | – | – |
| N#Cc1c(-c2ccc(Cl)cc2)cc(-c2ccc(Cl)cc2)n(Cc2ccccc2)c1=O | – | Not Active | – | – | inactive | – | 4.2 (≈ 9.74 µM) | 86 | 83 | 3.65 (≈ 8.46 µM) | – | – |
| C=CCn1c(-c2ccc(Cl)cc2)cc(-c2ccc(Cl)cc2)c(C#N)c1=O | – | Not Active | – | – | inactive | – | 20 (≈ 52.5 µM) | 3 | 5 | 19 (≈ 49.8 µM) | – | – |
| N#Cc1c(-c2ccc(Cl)cc2)cc(-c2ccc(Cl)cc2)n([C@@H]2O[C@H](CO)[C@@H](O)[C@H](O)[C@H]2O)c1=O | – | Not Active | – | – | inactive | – | 16.1 (≈ 32 µM) | 9 | 6 | 14.2 (≈ 28.2 µM) | – | – |
| N#Cc1c(-c2ccc(Cl)cc2)cc(-c2ccc(Cl)cc2)n(C(=O)c2ccccc2)c1=O | – | Not Active | – | – | inactive | – | 3.75 (≈ 8.42 µM) | 90 | 87 | 2.6 (≈ 5.84 µM) | – | – |
